# Experimental data published in article PMC12077508 (Science Advances, 2025).
# pEC50: −log10 of the molar value.
# Experiments:
# OR1D2; OR1D1 (Table 2) = OR1D2; OR1D1 (Table 2) (Homo sapiens, UniProt P34982); experiment: cell-based
# OR2J2 = biological target: T1, OR2J2 (Homo sapiens, UniProt O76002); experiment: cAMPr fluorescence imaging in transfected HEK293T cells; type: cell-based
# T1 sequence (O76002 1-312): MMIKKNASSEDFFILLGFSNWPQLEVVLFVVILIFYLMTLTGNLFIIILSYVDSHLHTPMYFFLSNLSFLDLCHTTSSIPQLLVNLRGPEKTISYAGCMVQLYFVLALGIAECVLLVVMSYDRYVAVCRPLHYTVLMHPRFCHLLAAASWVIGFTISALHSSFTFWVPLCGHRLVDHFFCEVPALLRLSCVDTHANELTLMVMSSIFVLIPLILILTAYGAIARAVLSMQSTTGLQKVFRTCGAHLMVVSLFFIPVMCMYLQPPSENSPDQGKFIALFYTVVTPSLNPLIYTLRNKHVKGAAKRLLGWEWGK
# Outline: (§1)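 HEK293T cells stably expressing the cpGFP-based cAMP sensor cAMPr, on collagen-coated glass dishes, transfected with Rho-tagged receptor (N-terminal 20 residues of bovine rhodopsin) plus RTP1S. Each odorant concentration was tested in a separate experiment, with or without fibronectin, and curves were fitted for EC50 and Hill coefficient.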
# OR2W1 = biological target: T2, OR2W1 (Homo sapiens, UniProt Q9Y3N9); experiment: cAMPr fluorescence imaging in transfected HEK293T cells; type: cell-based
# T2 sequence (Q9Y3N9 1-320): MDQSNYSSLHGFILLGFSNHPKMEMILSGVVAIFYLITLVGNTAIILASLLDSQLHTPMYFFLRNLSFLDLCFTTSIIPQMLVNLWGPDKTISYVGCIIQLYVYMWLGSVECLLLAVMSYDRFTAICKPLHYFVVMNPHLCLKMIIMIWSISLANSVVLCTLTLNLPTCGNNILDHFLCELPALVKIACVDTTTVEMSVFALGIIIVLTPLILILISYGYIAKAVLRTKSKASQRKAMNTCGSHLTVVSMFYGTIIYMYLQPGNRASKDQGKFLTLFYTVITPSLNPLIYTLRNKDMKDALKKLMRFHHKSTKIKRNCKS
# OR51E1 = biological target: T3, OR51E1 (Homo sapiens, UniProt Q8TCB6); experiment: cAMPr fluorescence imaging in transfected HEK293T cells; type: cell-based
# T3 sequence (Q8TCB6 1-318): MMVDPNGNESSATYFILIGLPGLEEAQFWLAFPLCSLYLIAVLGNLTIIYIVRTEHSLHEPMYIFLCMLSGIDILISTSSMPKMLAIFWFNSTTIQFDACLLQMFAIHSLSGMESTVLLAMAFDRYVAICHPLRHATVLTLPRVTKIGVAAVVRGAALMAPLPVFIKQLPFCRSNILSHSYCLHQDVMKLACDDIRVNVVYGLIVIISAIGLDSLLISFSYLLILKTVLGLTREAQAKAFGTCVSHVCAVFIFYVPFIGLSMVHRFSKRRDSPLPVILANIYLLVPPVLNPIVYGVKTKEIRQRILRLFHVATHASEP
# Outline: as §1
# OR8D1 = biological target: T4, OR8D1 (Homo sapiens, UniProt Q8WZ84); experiment: cAMPr fluorescence imaging in transfected HEK293T cells; type: cell-based
# T4 sequence (Q8WZ84 1-308): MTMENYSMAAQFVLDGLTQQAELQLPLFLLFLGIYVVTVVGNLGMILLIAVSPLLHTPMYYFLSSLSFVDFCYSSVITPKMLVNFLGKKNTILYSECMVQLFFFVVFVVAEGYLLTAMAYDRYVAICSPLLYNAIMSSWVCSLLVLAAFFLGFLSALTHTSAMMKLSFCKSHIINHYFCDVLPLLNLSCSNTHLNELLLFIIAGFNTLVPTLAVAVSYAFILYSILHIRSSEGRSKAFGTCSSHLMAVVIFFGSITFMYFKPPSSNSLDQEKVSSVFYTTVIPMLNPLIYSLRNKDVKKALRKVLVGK
# OR5AN1 = biological target: T5, OR5AN1 (Homo sapiens, UniProt Q8NGI8); experiment: as above; type: cell-based
# T5 sequence (Q8NGI8 1-311): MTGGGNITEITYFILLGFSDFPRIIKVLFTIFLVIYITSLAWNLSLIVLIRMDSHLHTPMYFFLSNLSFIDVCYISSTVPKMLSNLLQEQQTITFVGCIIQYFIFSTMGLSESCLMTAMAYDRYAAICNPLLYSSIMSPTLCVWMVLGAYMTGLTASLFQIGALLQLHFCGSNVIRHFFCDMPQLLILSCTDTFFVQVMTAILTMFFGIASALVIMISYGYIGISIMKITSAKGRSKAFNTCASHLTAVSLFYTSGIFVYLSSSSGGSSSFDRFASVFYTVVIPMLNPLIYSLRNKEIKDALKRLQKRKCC
# OR5K1 = biological target: T6, OR5K1 (Homo sapiens, UniProt Q8NHB7); experiment: cAMPr fluorescence imaging in transfected HEK293T cells; type: cell-based
# T6 sequence (Q8NHB7 1-308): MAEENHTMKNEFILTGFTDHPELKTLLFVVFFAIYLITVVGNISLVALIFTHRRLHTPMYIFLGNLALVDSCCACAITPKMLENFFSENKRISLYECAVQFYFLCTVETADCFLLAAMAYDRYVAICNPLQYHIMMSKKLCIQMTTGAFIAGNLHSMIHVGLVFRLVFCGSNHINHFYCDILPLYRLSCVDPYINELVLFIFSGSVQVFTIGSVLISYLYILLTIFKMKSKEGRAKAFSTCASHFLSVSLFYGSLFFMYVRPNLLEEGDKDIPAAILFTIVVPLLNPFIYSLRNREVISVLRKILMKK
# Outline: as §1
# Olfr73 (mOR-EG) = biological target: T7, Olfr73 (mOR-EG) (Mus musculus, UniProt Q920P2); experiment: cAMPr fluorescence imaging in transfected HEK293T cells; type: cell-based
# T7 sequence (Q920P2 1-313): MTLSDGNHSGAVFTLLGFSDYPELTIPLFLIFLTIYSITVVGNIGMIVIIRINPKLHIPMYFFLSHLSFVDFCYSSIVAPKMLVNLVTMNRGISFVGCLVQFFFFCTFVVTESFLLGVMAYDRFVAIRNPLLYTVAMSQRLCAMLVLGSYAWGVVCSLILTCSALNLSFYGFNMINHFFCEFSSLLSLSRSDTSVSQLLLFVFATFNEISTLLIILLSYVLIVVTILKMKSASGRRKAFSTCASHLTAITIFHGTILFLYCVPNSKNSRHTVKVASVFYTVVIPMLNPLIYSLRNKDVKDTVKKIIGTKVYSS
# OR5P3 = biological target: T8, OR5P3 (Homo sapiens, UniProt Q8WZ94); experiment: cAMPr fluorescence imaging in transfected HEK293T cells; type: cell-based
# T8 sequence (Q8WZ94 1-311): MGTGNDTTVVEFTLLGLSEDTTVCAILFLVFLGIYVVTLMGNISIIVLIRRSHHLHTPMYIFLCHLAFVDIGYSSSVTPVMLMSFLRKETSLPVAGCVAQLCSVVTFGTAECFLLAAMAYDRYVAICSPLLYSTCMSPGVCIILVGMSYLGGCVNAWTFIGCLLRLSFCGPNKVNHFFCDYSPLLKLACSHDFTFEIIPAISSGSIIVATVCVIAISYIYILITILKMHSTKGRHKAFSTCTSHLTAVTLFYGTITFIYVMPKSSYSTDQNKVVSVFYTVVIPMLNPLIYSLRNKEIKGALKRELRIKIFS
# Outline: as §1
# Chain of OR1D2; OR1D1 (Table 2) (P34982 whole entry): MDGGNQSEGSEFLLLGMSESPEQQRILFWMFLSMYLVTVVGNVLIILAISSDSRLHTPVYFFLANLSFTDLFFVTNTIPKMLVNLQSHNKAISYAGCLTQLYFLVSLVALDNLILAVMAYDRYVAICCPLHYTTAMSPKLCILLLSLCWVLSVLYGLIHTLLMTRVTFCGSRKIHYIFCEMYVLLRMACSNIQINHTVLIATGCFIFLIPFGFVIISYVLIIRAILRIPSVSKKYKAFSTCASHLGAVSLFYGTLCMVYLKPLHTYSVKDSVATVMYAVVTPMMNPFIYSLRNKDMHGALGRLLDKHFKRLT
smiles,measurement,setting,value
CCCCCCCC1CCC(=O)O1 (centres unmarked) [γ-undecalactone],pEC50,OR1D2; OR1D1 (Table 2),3.82
same,pEC50,OR2J2,3.60
CCCCCOC(C)=O [pentyl acetate],pEC50,OR2W1,4.36
CC(C)CC(=O)O [isovaleric acid],pEC50,OR51E1,3.08
CC1=C(O)C(=O)OC1C (centres unmarked) [sotolon],pEC50,OR8D1,5.11
CC1CCCCCCCCCCCCC(=O)C1 (centres unmarked) [muscone],pEC50,OR5AN1,3.54
"Cc1nccnc1C [2,3-dimethyl pyrazine]",pEC50,OR5K1,1.92
CC1=C(O)C(=O)CC1 [cyclotene],pEC50,OR8D1,2.96
C=CCc1ccc(O)c(OC)c1 [eugenol],pEC50,Olfr73 (mOR-EG),3.81
OCCc1ccccc1 [β-phenylethyl alcohol],pEC50,OR2W1,2.82
COC(=O)c1ccccc1N [methyl anthranilate],pEC50,OR5P3,2.66
